Experimental data published in ChEMBL document CHEMBL1629444, “DNA-dependent protein kinase (DNA-PK) inhibitors. Synthesis and biological activity of quinolin-4-one and pyridopyrimidin-4-one surrogates for the chromen-4-one chemotype” (J Med Chem, 2010).

Columns and labels:
[1] = Inhibition of DNA-PK isolated from human HeLa cell extract assessed as reduction in p53 Ser15 phosphorylation by chemiluminescence assay; format: cell-free
HeLa [2] = assay: Potentiation of ionizing radiation-induced cytotoxicity in human HeLa cells assessed as dose modification ratio at 0.1 uM pretreated 1 hr before 2 Gy ionizing radiation by Giemsa staining relative untreated control; format: functional
Procedure, shortened: (§1)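 HeLa cells seeded in six-well dishes and left overnight at 37 °C/5% CO2. Compound or vehicle given 1 h before a single 2 Gy X-ray dose, then incubated overnight. Medium replaced without compound and cells grown 6-8 days. Colonies Giemsa-stained and counted automatically. DMR is % survival at 2 Gy without compound divided by % survival at 2 Gy with compound.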

HeLa [3] = assay: Potentiation of ionizing radiation-induced cytotoxicity in human HeLa cells assessed as dose modification ratio at 0.5 uM pretreated 1 hr before 2 Gy ionizing radiation by Giemsa staining relative untreated control; format: functional; procedure, shortened: as §1

Row | SMILES | IC50 [1] [nM] | Ratio (HeLa [2]) | Ratio (HeLa [3])
1 | O=C(CN1CCOCC1)Nc1ccc(-c2cccn3c(=O)cc(N4CCOCC4)nc23)c2oc3ccccc3c12 | 59 | 1.4 | 2.3
2 | C[C@@H]1CN(CCC(=O)Nc2ccc(-c3cccc4c(=O)cc(N5CCOCC5)[nH]c34)c3oc4ccccc4c23)C[C@H](C)O1 | 151 | 0.8 | 0.9
3 | O=C(CN1CCNCC1)Nc1ccc(-c2cccc3c(=O)cc(N4CCOCC4)[nH]c23)c2sc3ccccc3c12 | 133 |  | 2.2
4 | CN1CCN(CC(=O)Nc2ccc(-c3cccc4c(=O)cc(N5CCOCC5)[nH]c34)c3oc4ccccc4c23)CC1 | 116 | 1.2 | 1.6
5 | O=c1cc(N2CCOCC2)nc2c3ccccc3ccn12 | 280 |  | 
6 | C[C@@H]1CN(CCC(=O)Nc2ccc(-c3cccn4c(=O)cc(N5CCOCC5)nc34)c3oc4ccccc4c23)C[C@H](C)O1 | 70 | 0.9 | 4.1
7 | O=C(CN1CCN(CCO)CC1)Nc1ccc(-c2cccc3c(=O)cc(N4CCOCC4)[nH]c23)c2oc3ccccc3c12 | 39 | 1.3 | 1.5
8 | COCCN1CCN(CC(=O)Nc2ccc(-c3cccn4c(=O)cc(N5CCOCC5)nc34)c3sc4ccccc4c23)CC1 | 22 | 4 | 14.4
9 | CC(C)NC(=O)CN1CCN(CC(=O)Nc2ccc(-c3cccn4c(=O)cc(N5CCOCC5)nc34)c3sc4ccccc4c23)CC1 | 25 |  | 7.3
10 | CCN1CCN(CC(=O)Nc2ccc(-c3cccn4c(=O)cc(N5CCOCC5)nc34)c3oc4ccccc4c23)CC1 | 29 | 1.1 | 6.4
11 | O=C(CN1CCN(CCO)CC1)Nc1ccc(-c2cccc3c(=O)cc(N4CCOCC4)[nH]c23)c2sc3ccccc3c12 | 18 |  | 2.1
12 | O=C(CCNCC1CCCO1)Nc1ccc(-c2cccn3c(=O)cc(N4CCOCC4)nc23)c2sc3ccccc3c12 (stereo not drawn) | 77 | 4.3 | 4.3
13 | O=C(CCN1CCCCC1)Nc1ccc(-c2cccc3c(=O)cc(N4CCOCC4)[nH]c23)c2sc3ccccc3c12 | 51 |  | 2.9
14 | O=C(CN1CCNCC1)Nc1ccc(-c2cccn3c(=O)cc(N4CCOCC4)nc23)c2sc3ccccc3c12 | 25 | 1.5 | 6.2
15 | CC(C)NC(=O)CN1CCN(CC(=O)Nc2ccc(-c3cccn4c(=O)cc(N5CCOCC5)nc34)c3oc4ccccc4c23)CC1 | 36 | 1.7 | 13
16 | O=C(CCN1CCCCC1)Nc1ccc(-c2cccc3c(=O)cc(N4CCOCC4)[nH]c23)c2oc3ccccc3c12 | 314 | 1 | 1.1
17 | O=C(CN1CCN(c2ccccn2)CC1)Nc1ccc(-c2cccc3c(=O)cc(N4CCOCC4)[nH]c23)c2sc3ccccc3c12 | 19 |  | 5.8
18 | CC(=O)N1CCN(CCC(=O)Nc2ccc(-c3cccn4c(=O)cc(N5CCOCC5)nc34)c3sc4ccccc4c23)CC1 | 32 | 2.1 | 2.1
19 | O=C(CCN1CCCCC1)Nc1ccc(-c2cccn3c(=O)cc(N4CCOCC4)nc23)c2sc3ccccc3c12 | 28 | 14.3 | 14.3
20 | O=C(CN1CCN(c2ccccn2)CC1)Nc1ccc(-c2cccn3c(=O)cc(N4CCOCC4)nc23)c2sc3ccccc3c12 | 175 |  | 3.9
21 | CCN1CCN(CC(=O)Nc2ccc(-c3cccn4c(=O)cc(N5CCOCC5)nc34)c3sc4ccccc4c23)CC1 | 18 | 1.4 | 7.7
22 | O=C(CCNCC1CCCO1)Nc1ccc(-c2cccc3c(=O)cc(N4CCOCC4)[nH]c23)c2sc3ccccc3c12 (stereo not drawn) | 102 |  | 2.1
23 | C[C@@H]1CN(CC(=O)Nc2ccc(-c3cccn4c(=O)cc(N5CCOCC5)nc34)c3sc4ccccc4c23)C[C@H](C)O1 | 7 |  | 15.1
24 | O=C(CCNCCCN1CCOCC1)Nc1ccc(-c2cccn3c(=O)cc(N4CCOCC4)nc23)c2sc3ccccc3c12 | 29 | 1.7 | 1.7
25 | O=C(CCN1CCOCC1)Nc1ccc(-c2cccn3c(=O)cc(N4CCOCC4)nc23)c2oc3ccccc3c12 | 77 | 1.3 | 6.3
26 | O=C(CN1CCN(CCO)CC1)Nc1ccc(-c2cccn3c(=O)cc(N4CCOCC4)nc23)c2sc3ccccc3c12 | 19 | 1.4 | 13.6
27 | O=C(CN1CCN(CCOCCO)CC1)Nc1ccc(-c2cccn3c(=O)cc(N4CCOCC4)nc23)c2sc3ccccc3c12 | 51 | 1 | 8.3
28 | C[C@@H]1CN(CC(=O)Nc2ccc(-c3cccn4c(=O)cc(N5CCOCC5)nc34)c3oc4ccccc4c23)C[C@H](C)O1 | 15 | 1 | 3

Row | SMILES | IC50 [1] [nM] | Ratio (HeLa [2]) | Ratio (HeLa [3])
29 | CC(C)NC(=O)CN1CCN(CC(=O)Nc2ccc(-c3cccc4c(=O)cc(N5CCOCC5)[nH]c34)c3oc4ccccc4c23)CC1 | 55 | 1.4 | 1.6
30 | O=C(CCN1CCCCC1)Nc1ccc(-c2cccn3c(=O)cc(N4CCOCC4)nc23)c2oc3ccccc3c12 | 21 | 2.5 | 1
31 | O=C(CN1CCN(CCO)CC1)Nc1ccc(-c2cccn3c(=O)cc(N4CCOCC4)nc23)c2oc3ccccc3c12 | 17 | 1.3 | 5.8
32 | O=C(CNCCCN1CCOCC1)Nc1ccc(-c2cccc3c(=O)cc(N4CCOCC4)[nH]c23)c2sc3ccccc3c12 | 64 |  | 4
33 | CN1CCN(CC(=O)Nc2ccc(-c3cccn4c(=O)cc(N5CCOCC5)nc34)c3oc4ccccc4c23)CC1 | 30 | 1.1 | 4.3
34 | O=C(CCN1CCOCC1)Nc1ccc(-c2cccc3c(=O)cc(N4CCOCC4)[nH]c23)c2sc3ccccc3c12 | 179 |  | 2.8
35 | COCCN1CCN(CC(=O)Nc2ccc(-c3cccc4c(=O)cc(N5CCOCC5)[nH]c34)c3oc4ccccc4c23)CC1 | 68 | 1.1 | 1.4
36 | CCN1CCN(CC(=O)Nc2ccc(-c3cccc4c(=O)cc(N5CCOCC5)[nH]c34)c3sc4ccccc4c23)CC1 | 61 |  | 3.4
37 | O=C(CN1CCOCC1)Nc1ccc(-c2cccn3c(=O)cc(N4CCOCC4)nc23)c2sc3ccccc3c12 | 8 | 3.5 | 9.9
38 | O=C(CCN1CCCCCC1)Nc1ccc(-c2cccc3c(=O)cc(N4CCOCC4)[nH]c23)c2sc3ccccc3c12 | 141 |  | 2.2
39 | CCN1CCN(CC(=O)Nc2ccc(-c3cccc4c(=O)cc(N5CCOCC5)oc34)c3sc4ccccc4c23)CC1 | 6 | 3.2 | 
40 | O=C(CN(CCO)CCO)Nc1ccc(-c2cccn3c(=O)cc(N4CCOCC4)nc23)c2sc3ccccc3c12 | 29 | 1.1 | 3.8
41 | CN1CCN(CC(=O)Nc2ccc(-c3cccn4c(=O)cc(N5CCOCC5)nc34)c3sc4ccccc4c23)CC1 | 24 | 2.4 | 9.2
42 | COCCN1CCN(CC(=O)Nc2ccc(-c3cccc4c(=O)cc(N5CCOCC5)[nH]c34)c3sc4ccccc4c23)CC1 | 33 | 1.2 | 8.2
43 | O=C(CN1CCOCC1)Nc1ccc(-c2cccc3c(=O)cc(N4CCOCC4)[nH]c23)c2sc3ccccc3c12 | 60 |  | 3.1
44 | C[C@@H]1CN(CCC(=O)Nc2ccc(-c3cccc4c(=O)cc(N5CCOCC5)[nH]c34)c3sc4ccccc4c23)C[C@H](C)O1 | 14 |  | 2.2
45 | O=C(CCN1CCOCC1)Nc1ccc(-c2cccn3c(=O)cc(N4CCOCC4)nc23)c2sc3ccccc3c12 | 86 | 6.2 | 6.2
46 | CC(=O)N1CCN(CCC(=O)Nc2ccc(-c3cccc4c(=O)cc(N5CCOCC5)[nH]c34)c3sc4ccccc4c23)CC1 | 21 |  | 2.6
47 | O=c1cc(N2CCOCC2)oc2c1ccc1ccccc12 | 230 |  | 
48 | CCN1CCN(CC(=O)Nc2ccc(-c3cccc4c(=O)cc(N5CCOCC5)[nH]c34)c3oc4ccccc4c23)CC1 | 77 | 1.2 | 3.6
49 | C[C@@H]1CN(CCC(=O)Nc2ccc(-c3cccn4c(=O)cc(N5CCOCC5)nc34)c3sc4ccccc4c23)C[C@H](C)O1 | 27 | 4.6 | 4.6
50 | C[C@@H]1CN(CC(=O)Nc2ccc(-c3cccc4c(=O)cc(N5CCOCC5)[nH]c34)c3oc4ccccc4c23)C[C@H](C)O1 | 37 | 1.1 | 1.6
51 | O=C(CN1CCOCC1)Nc1ccc(-c2cccc3c(=O)cc(N4CCOCC4)[nH]c23)c2oc3ccccc3c12 | 112 | 1.1 | 1.6
52 | NCC(=O)Nc1ccc(-c2cccc3c(=O)cc(N4CCOCC4)[nH]c23)c2sc3ccccc3c12 | 198 |  | 2.6
53 | COc1ccc(CNCCC(=O)Nc2ccc(-c3cccn4c(=O)cc(N5CCOCC5)nc34)c3sc4ccccc4c23)cc1 | 12 | 6.7 | 6.7
54 | O=C(CCNCC1CCCO1)Nc1ccc(-c2cccn3c(=O)cc(N4CCOCC4)nc23)c2oc3ccccc3c12 (stereo not drawn) | 75 | 1.3 | 7.4
55 | CN1CCN(CC(=O)Nc2ccc(-c3cccc4c(=O)cc(N5CCOCC5)[nH]c34)c3sc4ccccc4c23)CC1 | 43 |  | 2.5
